# Test results reported in ChEMBL document CHEMBL1141626, “Thiosemicarbazones active against Clostridium difficile” (2008).
# Columns and labels:
# Format in all cases: functional
# Clostridioides difficile [1] = assay: Antimicrobial activity against Clostridium difficile Z1579 after 48 hrs
# In short: (§1)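 Anaerobes incubated in an anaerobic cabinet for broth MIC determination. Drug-free incubations of the same organisms served as controls. Value is the minimum inhibitory concentration.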
# Staphylococcus aureus [2] = assay: Antimicrobial activity against Staphylococcus aureus V1 after 24 hrs
# In short: (§2)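 MIC by dilution in nutrient broth. Anaerobic organisms were incubated in an anaerobic cabinet. Controls were the same organisms incubated without test compound.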
# Clostridioides difficile [3] = assay: Antimicrobial activity against Clostridium difficile Z172 after 48 hrs; in short: as §1
# Cutibacterium acnes [4] = assay: Antimicrobial activity against Propionibacterium acnes D3 after 48 hrs; in short: as §2
# [5] = tested on: Staphylococcus epidermidis; assay: Antimicrobial activity against Staphylococcus epidermidis 8A after 24 hrs; in short: as §2
# Clostridioides difficile [6] = assay: Antimicrobial activity against Clostridium difficile Z161 after 48 hrs; in short: as §1
# Cutibacterium acnes [7] = assay: Antimicrobial activity against Propionibacterium acnes NCTC 737 after 48 hrs; conditions: NCTC 737, 48 h; in short: as §2
# Clostridioides difficile [8] = assay: Antimicrobial activity against Clostridium difficile Z66 after 48 hrs; in short: as §1
# Clostridioides difficile [9] = assay: Antimicrobial activity against Clostridium difficile Z166 after 48 hrs; in short: as §1
# Clostridioides difficile [10] = assay: Antimicrobial activity against Clostridium difficile Z175 after 48 hrs; in short: as §1
# Clostridioides difficile [11] = assay: Antimicrobial activity against Clostridium difficile NCTC 11204 after 48 hrs; conditions: NCTC 11204, 48 h; in short: as §1
# [12] = tested on: Staphylococcus epidermidis; assay: Antimicrobial activity against Staphylococcus epidermidis NCTC 11047 after 24 hrs; conditions: NCTC 11047, 24 h; in short: as §2
# Acinetobacter sp. [13] = assay: Antimicrobial activity against Acinetobacter sp.2
# Staphylococcus aureus [14] = assay: Antimicrobial activity against methicillin-resistant Staphylococcus aureus A1 after 24 hrs; in short: as §2
# [15] = tested on: Staphylococcus epidermidis; assay: Antimicrobial activity against Staphylococcus epidermidis 3 after 24 hrs; in short: as §2
# Clostridioides difficile [16] = assay: Antimicrobial activity against Clostridium difficile Z150 after 48 hrs; in short: as §1
# Clostridioides difficile [17] = assay: Antimicrobial activity against Clostridium difficile Z160 after 48 hrs; in short: as §1
# Staphylococcus aureus [18] = assay: Antimicrobial activity against methicillin-resistant Staphylococcus aureus A3 after 24 hrs; in short: as §2
# [19] = tested on: Staphylococcus epidermidis; assay: Antimicrobial activity against Staphylococcus epidermidis 10 after 24 hrs; in short: as §2
# Staphylococcus aureus [20] = assay: Antimicrobial activity against methicillin-sensitive Staphylococcus aureus A2 after 24 hrs; in short: as §2
# Clostridioides difficile [21] = assay: Antimicrobial activity against Clostridium difficile Z387 after 48 hrs; in short: as §1
# Clostridioides difficile [22] = assay: Antimicrobial activity against Clostridium difficile Z1578 after 48 hrs; in short: as §1
# Staphylococcus aureus [23] = assay: Antimicrobial activity against Staphylococcus aureus ATCC 6538 after 24 hrs; conditions: ATCC 6538, 24 h; in short: as §2
# Clostridioides difficile [24] = assay: Antimicrobial activity against Clostridium difficile Z169 after 48 hrs; in short: as §1
# Acinetobacter sp. [25] = assay: Antimicrobial activity against Acinetobacter sp.3
# Staphylococcus aureus [26] = assay: Antimicrobial activity against methicillin-resistant Staphylococcus aureus B3 after 24 hrs; in short: as §2
# Candida albicans [27] = assay: Antimicrobial activity against Candida albicans 1009116
# Clostridioides difficile [28] = assay: Antimicrobial activity against Clostridium difficile Z159 after 48 hrs; in short: as §1
# Clostridioides difficile [29] = assay: Antimicrobial activity against Clostridium difficile Z158 after 48 hrs; in short: as §1
# Staphylococcus aureus [30] = assay: Antimicrobial activity against methicillin-sensitive Staphylococcus aureus A3 after 24 hrs; in short: as §2
# [31] = tested on: Staphylococcus epidermidis; assay: Antimicrobial activity against Staphylococcus epidermidis 9 after 24 hrs; in short: as §2
# Clostridioides difficile [32] = assay: Antimicrobial activity against Clostridium difficile Z1580 after 48 hrs; in short: as §1
# Clostridioides difficile [33] = assay: Antimicrobial activity against Clostridium difficile Z167 after 48 hrs; in short: as §1
# Candida albicans [34] = assay: Antimicrobial activity against Candida albicans 1012155
# Acinetobacter sp. [35] = assay: Antimicrobial activity against Acinetobacter sp.4
# Clostridioides difficile [36] = assay: Antimicrobial activity against Clostridium difficile Z173 after 48 hrs; in short: as §1
# Staphylococcus aureus [37] = assay: (§3) Antimicrobial activity against Staphylococcus aureus H1 after 24 hrs; in short: as §2
# Cutibacterium acnes [38] = assay: Antimicrobial activity against Propionibacterium acnes B5 after 48 hrs; in short: as §1
# Cutibacterium acnes [39] = assay: Antimicrobial activity against Propionibacterium acnes D1 after 48 hrs; in short: as §2
# Clostridioides difficile [40] = assay: Antimicrobial activity against Clostridium difficile Z176 after 48 hrs; in short: as §1
# Clostridioides difficile [41] = assay: Antimicrobial activity against Clostridium difficile Z1577 after 48 hrs; in short: as §1
# Clostridioides difficile [42] = assay: Antimicrobial activity against Clostridium difficile Z1591 after 48 hrs; in short: as §1
# [43] = tested on: Staphylococcus epidermidis; assay: Antimicrobial activity against Staphylococcus epidermidis 11 after 24 hrs; in short: as §2
# Clostridioides difficile [44] = assay: Antimicrobial activity against Clostridium difficile Z21 after 48 hrs; in short: as §1
# [45] = tested on: Staphylococcus epidermidis; assay: Antimicrobial activity against Staphylococcus epidermidis 4 after 24 hrs; in short: as §2
# Staphylococcus aureus [46] = assay: as §3; in short: as §2; remark: listed apart in the source
# Clostridioides difficile [47] = assay: Antimicrobial activity against Clostridium difficile Z177 after 48 hrs; in short: as §1
# Staphylococcus aureus [48] = assay: Antimicrobial activity against epidemic methicillin-resistant Staphylococcus aureus 15 after 24 hrs; in short: as §2
# Clostridioides difficile [49] = assay: Antimicrobial activity against Clostridium difficile O27 after 48 hrs; in short: as §1
# Clostridioides difficile [50] = assay: Antimicrobial activity against Clostridium difficile Z179 after 48 hrs; in short: as §1
# Acinetobacter sp. [51] = assay: Antimicrobial activity against Acinetobacter sp.5
# Acinetobacter sp. [52] = assay: Antimicrobial activity against Acinetobacter sp.1
# Clostridioides difficile [53] = assay: Antimicrobial activity against Clostridium difficile Z229 after 48 hrs; in short: as §1
# Staphylococcus aureus [54] = assay: Antimicrobial activity against Staphylococcus aureus T1 after 24 hrs; in short: as §2
# Staphylococcus aureus [55] = assay: Antimicrobial activity against methicillin-resistant Staphylococcus aureus B1 after 24 hrs; in short: as §2
# [56] = tested on: Staphylococcus epidermidis; assay: Antimicrobial activity against Staphylococcus epidermidis RP62A after 24 hrs; in short: as §2
# Staphylococcus aureus [57] = assay: Antimicrobial activity against Staphylococcus aureus K1 after 24 hrs; in short: as §2
# Clostridioides difficile [58] = assay: Antimicrobial activity against Clostridium difficile Z16 after 48 hrs; in short: as §1
# [59] = tested on: Staphylococcus epidermidis; assay: Antimicrobial activity against Staphylococcus epidermidis 7A after 24 hrs; in short: as §2
# Staphylococcus aureus [60] = assay: Antimicrobial activity against methicillin-resistant Staphylococcus aureus C1 after 24 hrs; in short: as §2
# Clostridioides difficile [61] = assay: Antimicrobial activity against Clostridium difficile Z168 after 48 hrs; in short: as §1
# Candida albicans [62] = assay: Antimicrobial activity against Candida albicans 1013781
# Clostridioides difficile [63] = assay: Antimicrobial activity against Clostridium difficile Z1568 after 48 hrs; in short: as §1
# Clostridioides difficile [64] = assay: Antimicrobial activity against Clostridium difficile Z171 after 48 hrs; in short: as §1
# Clostridioides difficile [65] = assay: Antimicrobial activity against Clostridium difficile Z251 after 48 hrs; in short: as §1
# Staphylococcus aureus [66] = assay: Antimicrobial activity against methicillin-resistant Staphylococcus aureus D1 after 24 hrs; in short: as §2
# Cutibacterium acnes [67] = assay: Antimicrobial activity against Propionibacterium acnes C5 after 48 hrs; in short: as §2
# Cutibacterium acnes [68] = assay: Antimicrobial activity against Propionibacterium acnes C3 after 48 hrs; in short: as §2
# Cutibacterium acnes [69] = assay: Antimicrobial activity against Propionibacterium acnes B3 after 24 hrs
# Clostridioides difficile [70] = assay: Antimicrobial activity against Clostridium difficile Z164 after 48 hrs; in short: as §1
# Cutibacterium acnes [71] = assay: Antimicrobial activity against Propionibacterium acnes C1 after 24 hrs; in short: as §2
# Clostridioides difficile [72] = assay: Antimicrobial activity against Clostridium difficile Z170 after 48 hrs; in short: as §1
# Candida albicans [73] = assay: Antimicrobial activity against Candida albicans 1011377
# Candida albicans [74] = assay: Antimicrobial activity against Candida albicans 1015391
# Staphylococcus aureus [75] = assay: Antimicrobial activity against methicillin-resistant Staphylococcus aureus E1 after 24 hrs; in short: as §2
# Clostridioides difficile [76] = assay: Antimicrobial activity against Clostridium difficile Z162 after 48 hrs; in short: as §1
# Clostridioides difficile [77] = assay: Antimicrobial activity against Clostridium difficile Z163 after 48 hrs; in short: as §1
# Staphylococcus aureus [78] = assay: Antimicrobial activity against methicillin-resistant Staphylococcus aureus C3 after 24 hrs; in short: as §2
smiles,measurement,setting,value
CCNC(=S)N/N=C/C=C/c1ccc([N+](=O)[O-])o1,MIC,Clostridioides difficile [1],2 µg/mL
same,MIC,Staphylococcus aureus [2],2 µg/mL
same,MIC,Clostridioides difficile [3],4 µg/mL
same,MIC,Cutibacterium acnes [4],4 µg/mL
same,MIC,[5],2 µg/mL
same,MIC,Clostridioides difficile [6],0.5 µg/mL
same,MIC,Cutibacterium acnes [7],4 µg/mL
same,MIC,Clostridioides difficile [8],4 µg/mL
same,MIC,Clostridioides difficile [9],2 µg/mL
same,MIC,Clostridioides difficile [10],0.5 µg/mL
same,MIC,Clostridioides difficile [11],4 µg/mL
same,MIC,[12],4 µg/mL
same,MIC,Acinetobacter sp. [13],128 µg/mL
same,MIC,Staphylococcus aureus [14],2 µg/mL
same,MIC,[15],2 µg/mL
same,MIC,Clostridioides difficile [16],4 µg/mL
same,MIC,Clostridioides difficile [17],8 µg/mL
same,MIC,Staphylococcus aureus [18],4 µg/mL
same,MIC,[19],4 µg/mL
same,MIC,Staphylococcus aureus [20],4 µg/mL
same,MIC,Clostridioides difficile [21],16 µg/mL
same,MIC,Clostridioides difficile [22],1 µg/mL
same,MIC,Staphylococcus aureus [23],4 µg/mL
same,MIC,Clostridioides difficile [24],2 µg/mL
same,MIC,Acinetobacter sp. [25],128 µg/mL
same,MIC,Staphylococcus aureus [26],4 µg/mL
same,MIC,Candida albicans [27],128 µg/mL
same,MIC,Clostridioides difficile [28],8 µg/mL
same,MIC,Clostridioides difficile [29],2 µg/mL
same,MIC,Staphylococcus aureus [30],4 µg/mL
same,MIC,[31],1 µg/mL
same,MIC,Clostridioides difficile [32],1 µg/mL
same,MIC,Clostridioides difficile [33],2 µg/mL
same,MIC,Candida albicans [34],128 µg/mL
same,MIC,Acinetobacter sp. [35],128 µg/mL
same,MIC,Clostridioides difficile [36],8 µg/mL
same,MIC,Staphylococcus aureus [37],16 µg/mL
same,MIC,Cutibacterium acnes [38],8 µg/mL
same,MIC,Cutibacterium acnes [39],4 µg/mL
same,MIC,Clostridioides difficile [40],2 µg/mL
same,MIC,Clostridioides difficile [41],0.5 µg/mL
same,MIC,Clostridioides difficile [42],1 µg/mL
same,MIC,[43],1 µg/mL
same,MIC,Clostridioides difficile [44],16 µg/mL
same,MIC,[45],4 µg/mL
same,MIC,Staphylococcus aureus [46],64 µg/mL
same,MIC,Clostridioides difficile [47],2 µg/mL
same,MIC,Staphylococcus aureus [48],4 µg/mL
same,MIC,Clostridioides difficile [49],8 µg/mL
same,MIC,Clostridioides difficile [50],2 µg/mL
same,MIC,Acinetobacter sp. [51],128 µg/mL
same,MIC,Acinetobacter sp. [52],128 µg/mL
same,MIC,Clostridioides difficile [53],4 µg/mL
same,MIC,Staphylococcus aureus [54],4 µg/mL
same,MIC,Staphylococcus aureus [55],4 µg/mL
same,MIC,[56],4 µg/mL
same,MIC,Staphylococcus aureus [57],4 µg/mL
same,MIC,Clostridioides difficile [58],8 µg/mL
same,MIC,[59],2 µg/mL
same,MIC,Staphylococcus aureus [60],2 µg/mL
same,MIC,Clostridioides difficile [61],2 µg/mL
same,MIC,Candida albicans [62],128 µg/mL
same,MIC,Clostridioides difficile [63],1 µg/mL
same,MIC,Clostridioides difficile [64],2 µg/mL
same,MIC,Clostridioides difficile [65],1 µg/mL
same,MIC,Staphylococcus aureus [66],4 µg/mL
same,MIC,Cutibacterium acnes [67],32 µg/mL
same,MIC,Cutibacterium acnes [68],2 µg/mL
same,MIC,Cutibacterium acnes [69],8 µg/mL
same,MIC,Clostridioides difficile [70],1 µg/mL
same,MIC,Cutibacterium acnes [71],8 µg/mL
same,MIC,Clostridioides difficile [72],2 µg/mL
same,MIC,Candida albicans [73],128 µg/mL
same,MIC,Candida albicans [74],128 µg/mL
same,MIC,Staphylococcus aureus [75],4 µg/mL
same,MIC,Clostridioides difficile [76],0.125 µg/mL
same,MIC,Clostridioides difficile [77],2 µg/mL
same,MIC,Staphylococcus aureus [78],4 µg/mL
